Blank lines part the entries; values can stand above or below the molecule they belong to. The source made the active and inactive calls. The rule behind the calls is not given here.
How the values were obtained:
[1] = molecular target: T1, Low molecular weight phosphotyrosine protein phosphatase (Homo sapiens, UniProt P24666); experiment: Inhibition of human cloned LMW-PTP isoform 1 expressed in Escherichia coli TB1
T1 sequence (P24666 whole entry): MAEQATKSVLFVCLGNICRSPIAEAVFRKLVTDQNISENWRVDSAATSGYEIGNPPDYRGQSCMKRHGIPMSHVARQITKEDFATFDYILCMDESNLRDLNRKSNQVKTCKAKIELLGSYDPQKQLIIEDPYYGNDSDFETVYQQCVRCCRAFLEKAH

[2] = molecular target: T2, Tyrosine-protein phosphatase non-receptor type 1 (Homo sapiens, UniProt P18031); experiment: Inhibition of human cloned PTP1B expressed in Escherichia coli TB1
T2 sequence (P18031 whole entry): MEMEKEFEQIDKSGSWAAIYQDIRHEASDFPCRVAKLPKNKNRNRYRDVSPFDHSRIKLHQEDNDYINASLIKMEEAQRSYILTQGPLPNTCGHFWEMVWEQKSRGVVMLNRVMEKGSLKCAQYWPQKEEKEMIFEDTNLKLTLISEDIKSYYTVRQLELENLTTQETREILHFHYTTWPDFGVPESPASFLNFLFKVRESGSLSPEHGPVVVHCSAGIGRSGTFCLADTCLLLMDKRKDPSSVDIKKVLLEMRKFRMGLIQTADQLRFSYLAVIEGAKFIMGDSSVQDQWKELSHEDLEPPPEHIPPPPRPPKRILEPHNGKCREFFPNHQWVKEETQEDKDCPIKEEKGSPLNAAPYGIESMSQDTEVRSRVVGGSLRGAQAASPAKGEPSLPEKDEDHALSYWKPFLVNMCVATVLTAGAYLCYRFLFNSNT
In short: (§1)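 GST-fused human enzymes (LMW-PTP IF1 or IF2, or PTP-1B) expressed in E. coli TB1, affinity-purified, thrombin-cleaved (3 h, 37 °C) and gel-filtered. […] Reaction stopped with 1 M KOH; p-nitrophenol read at 400 nm. Initial rates in triplicate; IC50 fitted to Vi/V° = IC50/(IC50+[I]); single-concentration lines give % inhibition.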

[3] = molecular target: T1, Low molecular weight phosphotyrosine protein phosphatase; experiment: Inhibition of human cloned LMW-PTP isoform 2 expressed in Escherichia coli TB1
[4] = molecular target: T3, Tyrosine-protein phosphatase non-receptor type 1 (Homo sapiens) (UniProt P18031); experiment: Inhibition of human cloned PTP1B expressed in Escherichia coli TB1 at 20 uM; in short: as §1
T3 sequence (whole entry): T2 sequence (P18031 whole entry)

[5] = molecular target: T4, Low molecular weight phosphotyrosine protein phosphatase (Homo sapiens) (UniProt P24666); experiment: Inhibition of human cloned LMW-PTP isoform 1 expressed in Escherichia coli TB1 at 20 uM; in short: as §1
T4 sequence (whole entry): T1 sequence (P24666 whole entry)

[6] = molecular target: T4, Low molecular weight phosphotyrosine protein phosphatase (Homo sapiens); experiment: Inhibition of human cloned LMW-PTP isoform 2 expressed in Escherichia coli TB1 at 20 uM; in short: as §1
[7] = molecular target: Insulin receptor (Homo sapiens) (UniProt P06213); experiment: Activation of human insulin receptor beta expressed in human HepG2 cells assessed as stimulation of receptor phosphorylation at 10 uM after 90 mins by SDS-PAGE; type: cell-based
Sequence of Insulin receptor (Homo sapiens) (P06213 28-758 limits assumed): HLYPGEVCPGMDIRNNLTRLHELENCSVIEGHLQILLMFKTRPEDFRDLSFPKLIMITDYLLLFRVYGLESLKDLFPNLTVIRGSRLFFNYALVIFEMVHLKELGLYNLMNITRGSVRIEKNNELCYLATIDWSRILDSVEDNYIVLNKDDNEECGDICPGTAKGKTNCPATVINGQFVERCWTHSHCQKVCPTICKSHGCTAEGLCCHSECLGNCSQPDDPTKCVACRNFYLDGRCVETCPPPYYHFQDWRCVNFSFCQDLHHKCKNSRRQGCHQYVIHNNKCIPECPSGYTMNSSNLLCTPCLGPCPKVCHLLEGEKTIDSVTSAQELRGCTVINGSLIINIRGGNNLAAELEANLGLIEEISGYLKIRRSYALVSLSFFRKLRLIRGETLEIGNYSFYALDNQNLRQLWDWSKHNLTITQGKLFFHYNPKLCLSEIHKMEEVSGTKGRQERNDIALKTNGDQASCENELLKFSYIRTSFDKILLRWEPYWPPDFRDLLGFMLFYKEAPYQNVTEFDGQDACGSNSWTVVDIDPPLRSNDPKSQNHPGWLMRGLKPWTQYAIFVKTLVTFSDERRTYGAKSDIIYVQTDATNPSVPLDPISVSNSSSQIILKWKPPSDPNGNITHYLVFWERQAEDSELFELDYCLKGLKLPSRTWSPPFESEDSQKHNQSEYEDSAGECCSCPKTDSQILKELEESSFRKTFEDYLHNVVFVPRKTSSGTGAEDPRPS
Sequence of Insulin receptor (Homo sapiens) (P06213 763-1382 limits assumed): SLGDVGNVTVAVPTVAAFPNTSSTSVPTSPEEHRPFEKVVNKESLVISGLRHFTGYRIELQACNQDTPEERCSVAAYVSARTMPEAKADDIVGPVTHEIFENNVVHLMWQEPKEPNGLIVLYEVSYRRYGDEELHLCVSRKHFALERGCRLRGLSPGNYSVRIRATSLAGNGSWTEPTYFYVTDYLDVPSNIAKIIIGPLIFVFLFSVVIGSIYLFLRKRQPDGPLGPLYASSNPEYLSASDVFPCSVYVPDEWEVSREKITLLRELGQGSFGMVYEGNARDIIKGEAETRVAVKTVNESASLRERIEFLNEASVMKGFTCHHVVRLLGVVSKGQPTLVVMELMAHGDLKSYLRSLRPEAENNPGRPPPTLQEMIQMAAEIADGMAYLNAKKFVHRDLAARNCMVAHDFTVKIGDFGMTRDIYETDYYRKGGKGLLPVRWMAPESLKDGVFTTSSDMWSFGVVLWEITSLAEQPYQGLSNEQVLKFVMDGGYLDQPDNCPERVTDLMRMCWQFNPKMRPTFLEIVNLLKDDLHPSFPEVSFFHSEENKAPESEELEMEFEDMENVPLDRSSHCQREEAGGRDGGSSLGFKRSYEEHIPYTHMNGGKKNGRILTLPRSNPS
In short: (§2)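 HepG2 cells grown in DMEM with 10% bovine calf serum, 37 °C, 5% CO2; subconfluent cells serum-starved 20 h. Inhibitor added to medium at 10 µM final, 90 min, 37 °C; 10 nM insulin, 0.5% DMSO and 10 µM orthovanadate as references. Lysis in SDS Laemmli buffer, SDS-PAGE, Western blot for phospho-IRβ, then stripped and reprobed for phospho-Akt, phosphotyrosine and actin. At least three separate experiments.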

[8] = molecular target: Insulin receptor (Homo sapiens) (UniProt P06213); experiment: Activation of human insulin receptor beta expressed in human HepG2 cells assessed as increase in tyrosine phosphorylation level at 10 uM after 90 mins by SDS-PAGE; type: cell-based; in short: as §2
[9] = molecular target: T1, Low molecular weight phosphotyrosine protein phosphatase; experiment: Inhibition of human cloned LMW-PTP isoform 1 expressed in Escherichia coli TB1 by competitive inhibition assay
[10] = molecular target: T1, Low molecular weight phosphotyrosine protein phosphatase; experiment: Inhibition of human cloned LMW-PTP isoform 2 expressed in Escherichia coli TB1 by competitive inhibition assay
[11] = molecular target: T1, Low molecular weight phosphotyrosine protein phosphatase; experiment: Inhibition of human cloned LMW-PTP isoform 2 expressed in Escherichia coli TB1 by mixed type inhibition assay
[12] = molecular target: T1, Low molecular weight phosphotyrosine protein phosphatase; experiment: Inhibition of human cloned LMW-PTP isoform 1 expressed in Escherichia coli TB1 by mixed type inhibition assay
[13] = molecular target: Insulin receptor (Homo sapiens) (UniProt P06213); experiment: Activation of human insulin receptor beta expressed in human HepG2 cells assessed as increase in Akt phosphorylation level at 10 uM after 90 mins by SDS-PAGE; type: cell-based; in short: as §2
[14] = molecular target: T2, Tyrosine-protein phosphatase non-receptor type 1; experiment: Inhibition of human recombinant PTP1B
[15] = molecular target: T3, Tyrosine-protein phosphatase non-receptor type 1 (Homo sapiens); experiment: Inhibition of human cloned PTP1B expressed in Escherichia coli TB1 at 15 uM; in short: as §1
[16] = molecular target: T2, Tyrosine-protein phosphatase non-receptor type 1; experiment: Inhibition of human cloned PTP1B expressed in Escherichia coli TB1 by mixed type inhibition assay
[17] = molecular target: T4, Low molecular weight phosphotyrosine protein phosphatase (Homo sapiens); experiment: Inhibition of human cloned LMW-PTP isoform 2 expressed in Escherichia coli TB1 at 15 uM; in short: as §1
[18] = molecular target: T4, Low molecular weight phosphotyrosine protein phosphatase (Homo sapiens); experiment: Inhibition of human cloned LMW-PTP isoform 1 expressed in Escherichia coli TB1 at 15 uM; in short: as §1

Compound: O=C(c1ccc(O)cc1)c1oc2ccccc2c1-c1ccc(-c2ccc(O)cc2)cc1
- IC50 [14]: 1.08 µM

Compound: O=c1c(Cc2ccc(-c3ccccc3)cc2)c(Cc2ccc(O)cc2)oc2ccc(O)cc12
- IC50 [1]: 8.6 µM
- inhibition [15]: 20%
- IC50 [3]: 17.2 µM

Compound: Oc1ccc(-c2ccccc2)c(O)c1
- inhibition [4]: 10%
- inhibition [5]: 0%
- inhibition [6]: 0%

Compound: O=c1c(Cc2ccccc2)c(Cc2ccc(O)cc2)oc2cc(O)ccc12
- inhibition [15]: 0%
- inhibition [17]: 10%
- inhibition [18]: 10%

Compound: O=C(O)c1ccc(-c2ccccc2)cc1O
- inhibition [4]: 5%
- inhibition [5]: 0%
- inhibition [6]: 0%

Compound: O=c1cc(Cc2ccc(O)cc2)oc2cc(O)ccc12
- inhibition [15]: 0%
- inhibition [17]: 10%
- inhibition [18]: 10%

Compound: O=c1c(Cc2ccc(-c3ccccc3)cc2)c(CCCc2ccc(O)cc2)oc2cc(O)ccc12
- inhibition [15]: 0%
- inhibition [17]: 10%
- inhibition [18]: 10%

Compound: O=c1c(Cc2ccc(-c3ccccc3)cc2)c(CCc2ccc(O)cc2)oc2cc(O)ccc12
- IC50 [1]: 6.5 µM
- inhibition [15]: 20%
- IC50 [3]: 17.3 µM

Compound: O=c1cc(-c2ccc(O)cc2)oc2cc(O)c(O)cc12
- inhibition [4]: 10%
- inhibition [5]: 25%
- inhibition [6]: 10%

Compound: Oc1ccc(-c2ccccc2)cc1O
- inhibition [4]: 20%
- inhibition [5]: 0%
- inhibition [6]: 0%

The next lines start with the values.

- IC50 [1]: 14.3 µM
- IC50 [2]: 5 µM
- IC50 [3]: 12.6 µM
Compound: O=c1c(Cc2ccc(-c3ccc(O)c(O)c3)cc2)c(-c2ccc(O)cc2)oc2ccccc12

- inhibition [4]: 50%
- inhibition [5]: 60%
- inhibition [6]: 25%
Compound: O=c1c(Cc2cccc(-c3ccc(O)c(O)c3)c2)c(-c2ccc(O)cc2)oc2cc(O)ccc12

- Activity [7]: Active
- IC50 [1]: 1.1 µM
- Activity [8]: Active
- IC50 [2]: 2 µM
- Ki [9]: 0.27 µM
- Ki [10]: 0.34 µM
- IC50 [3]: 3 µM
Compound: O=c1c(Cc2ccc(-c3ccccc3)cc2)c(-c2ccc(O)cc2)oc2cc(O)c(O)cc12

- Activity [7]: Active
- IC50 [1]: 7.4 µM
- Activity [8]: Active
- IC50 [2]: 7.7 µM
- Ki [11]: 2.68 µM
- Ki [12]: 2.23 µM
- IC50 [3]: 12.4 µM
- Activity [13]: Active
Compound: O=c1c(Cc2ccc(-c3ccc(O)c(O)c3)cc2)c(-c2ccc(O)cc2)oc2cc(O)ccc12

- IC50 [2]: 17 µM
Compound: O=c1c(Cc2ccc(-c3ccc(O)cc3)cc2)c(-c2ccc(O)cc2)oc2cc(O)ccc12

- IC50 [1]: 5.7 µM
- inhibition [15]: 4%
- Ki [11]: 7.8 µM
- Ki [12]: 2.5 µM
- IC50 [3]: 13.9 µM
- Ki [16]: 29.1 µM
Compound: O=c1c(Cc2ccc(-c3ccccc3)cc2)c(-c2ccc(O)cc2)oc2cc(O)ccc12

- IC50 [1]: 11.4 µM
- IC50 [2]: 6.2 µM
- IC50 [3]: 26.8 µM
Compound: O=C(O)c1cccc(-c2ccc(Cc3c(-c4ccc(O)cc4)oc4cc(O)ccc4c3=O)cc2)c1

- IC50 [1]: 5.3 µM
- inhibition [15]: 10%
- IC50 [3]: 17.5 µM
Compound: O=c1c(Cc2ccc(-c3ccccc3)cc2)c(Cc2ccc(O)cc2)oc2cc(O)ccc12

- IC50 [1]: 0.7 µM
- IC50 [2]: 0.9 µM
- IC50 [3]: 5.7 µM
Compound: O=C(O)c1ccc(-c2ccc(Cc3c(-c4ccc(O)cc4)oc4ccccc4c3=O)cc2)cc1O

- inhibition [4]: 50%
- inhibition [5]: 5%
- inhibition [6]: 10%
Compound: O=C(O)c1ccc(-c2cccc(Cc3c(-c4ccc(O)cc4)oc4cc(O)ccc4c3=O)c2)cc1O

- Activity [7]: Active
- IC50 [1]: 1.3 µM
- Activity [8]: Active
- IC50 [2]: 1 µM
- IC50 [3]: 2.2 µM
- Activity [13]: Active
Compound: O=C(O)c1ccc(-c2ccc(Cc3c(-c4ccc(O)cc4)oc4cc(O)ccc4c3=O)cc2)cc1O

From ChEMBL document CHEMBL1153398, “Synthesis, activity and molecular modeling of a new series of chromones as low molecular weight protein tyrosine phosphatase inhibitors” (Bioorg Med Chem, 2009)
